SMILES strings stand for the structures. Calls of active or inactive are those of the source.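 Rule for the calls: active = IC50 at or below 10 µM; inactive = IC50 above 10 µM.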 Where only a bound is given, the exact number is not on record here.

Sequence of Disintegrin and metalloproteinase domain-containing protein 10 (Homo sapiens) (O14672 214-748 limits assumed): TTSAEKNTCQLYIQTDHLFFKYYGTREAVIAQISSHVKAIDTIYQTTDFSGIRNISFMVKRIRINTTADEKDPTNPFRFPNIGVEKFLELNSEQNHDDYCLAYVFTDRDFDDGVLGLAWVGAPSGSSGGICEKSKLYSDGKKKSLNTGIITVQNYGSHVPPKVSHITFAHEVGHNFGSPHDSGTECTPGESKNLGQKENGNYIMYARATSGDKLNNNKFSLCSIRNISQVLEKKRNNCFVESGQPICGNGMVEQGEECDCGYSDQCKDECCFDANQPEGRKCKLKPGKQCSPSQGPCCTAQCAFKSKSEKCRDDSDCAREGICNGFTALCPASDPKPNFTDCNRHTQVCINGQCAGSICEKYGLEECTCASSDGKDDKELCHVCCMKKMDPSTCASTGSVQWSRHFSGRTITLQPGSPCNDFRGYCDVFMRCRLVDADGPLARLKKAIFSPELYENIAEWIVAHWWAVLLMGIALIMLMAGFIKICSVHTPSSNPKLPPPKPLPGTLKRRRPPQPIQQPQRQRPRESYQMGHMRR

The experiment deals with Disintegrin and metalloproteinase domain-containing protein 10 (Homo sapiens) (UniProt O14672). Put plainly: inhibition of ADAM10 substrate cleavage, late-stage follow-up, ADAM10 exosite inhibitor project, biochemical, QFRET peptide, fluorescence (AID 743338). The settings on record: recombinant ADAM10, QFRET peptide cleavage. The method in brief:
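evaluation = IC50 from four-parameter inhibition curve fit | test system = human ADAM10 | also added = DM2 quenched peptide substrate | dosing = 10 doses, 1:3 steps, up to 69.5 µM | times = Enzyme–compound preincubation 30 min at 25 °C, substrate reaction 3 h | benchmarks = 1 µM marimastat high, DMSO low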
One may read the IC50 as the concentration that inhibits the measured activity by half. As for `CCOc1ccc(NC(=O)CC2SC(=O)N(c3ccccc3)C2=O)cc1` (stereo not drawn), the IC50 is > 69.5 µM (inactive).
The result for `COc1ccc2nc(SCC(=O)Nc3ccc(S(=O)(=O)N4CCCC4)cc3)c(C#N)cc2c1` reads > 69.5 µM (inactive); that for `COc1ccc(-c2ccc(-c3noc(-c4cccc(OC)c4)n3)c(OC)n2)cc1`, > 69.5 µM (inactive).
The result for `Cc1ccc(S(=O)(=O)Nc2ccc(Cl)cc2)cc1NC(=O)c1cc2c(s1)CCCC2` reads > 69.5 µM (inactive).
With `O=C(Nc1ccc(OCC(F)(F)C(F)(F)F)c(C(F)(F)F)c1)c1ccc(Br)cc1`, the IC50 is > 69.5 µM (inactive).
The result for `CCCCN(Cc1ccccc1)S(=O)(=O)c1cc(Br)cc2c1N(C(C)=O)C(C)C2` (stereo not drawn) reads > 69.5 µM (inactive); that for `C=C(C)COc1ccc(-c2n[nH]c(C)c2Oc2ccccc2OC)c(O)c1`, “inactive”.
`COc1cccc(C(=O)NNC(=O)C(=O)Nc2ccc(C)c(Cl)c2)c1`: the 50% inhibitory concentration (IC50) is 6.5 µM.
The value for `O=C(Nc1ccc(OCC(F)(F)C(F)F)c(C(F)(F)F)c1)c1ccc(Cl)cc1` was > 69.5 µM (inactive); that for `Cc1ccc(OCC(O)Cn2c3ccccc3c3ccccc32)cc1` (stereo not drawn) was > 69.5 µM (inactive); that for `O=C(O)CCC(=O)c1c[nH]c2ccccc12` was > 69.5 µM (inactive).
The value for `Cc1csc(-c2cnn(-c3ccccc3)c2NC(=O)c2ccc(C(F)(F)F)cc2)n1` was > 69.5 µM (inactive); that for `CS(=O)(=O)N(CC(=O)Nc1ccccc1Sc1ccccc1)c1cccc(Br)c1` was > 69.5 µM (inactive).
Consider `O=S(=O)(NCC(Nc1ccc(Cl)cc1)c1ccccc1)c1ccc(Cl)cc1` (stereo not drawn), for which the IC50 is > 69.5 µM (inactive).
The result for `O=C(Nc1ccc(OCC(F)(F)C(F)(F)F)c(C(F)(F)F)c1)c1ccc(F)cc1` reads > 69.5 µM (inactive); that for `COc1ccccc1NS(=O)(=O)c1cccc(NC(=O)Nc2ccc(Cl)cc2)c1`, > 69.5 µM (inactive); that for `O=S(=O)(NCC(Nc1ccc(Cl)cc1)c1ccccc1)c1ccccc1` (stereo not drawn), > 69.5 µM (inactive).
The result for `O=C(CN(Cc1cccs1)S(=O)(=O)c1ccc(S(=O)(=O)NC2CCCCC2)cc1)Nc1ccccc1` reads > 69.5 µM (inactive); that for `C=C(C)COc1ccc(-c2[nH]ncc2Oc2cccc(OC)c2)c(O)c1`, “inactive”; that for `Oc1cc2c(cc1C(c1ccc(Cl)c(Cl)c1)N1CCCC1)OCO2` (stereo not drawn), 4.87 µM.
On to `Cc1ccc(CC2(c3ccccc3)NC(=O)NC2=O)cc1` (stereo not drawn), for which the IC50 was > 69.5 µM (inactive).
The result for `C=C(C)COc1ccc(-c2[nH]ncc2Oc2ccc(OC)cc2)c(O)c1` reads “inactive”; that for `O=C1NC(=O)C(Cc2ccc(Cl)cc2)(c2ccccc2)N1` (stereo not drawn), “inactive”.

For the origin of these results see PubChem BioAssay AID743338 (The Scripps Research Institute Molecular Screening Center, 2014).
